pEC50, pIC50: −log10 of the molar value. In brackets after ≈: the same amount, converted by molar mass. Activity calls are given as the source filed them. The calls are words filed in the database; no cut-off is given here.
How the values were obtained:
[1] = Cytotoxicity against human […] cells after 48 hrs by MTT assay; assay type: functional, cell-based
[2] = test system: A549; experiment: Cytotoxicity against human A549 cells after 48 hrs by MTT assay; assay type: functional, cell-based; conditions: A549, 48 h
[3] = test system: Staphylococcus aureus; experiment: Antibacterial activity against methicillin-resistant Staphylococcus aureus ATCC 43300 after 24 hrs by double dilution method; assay type: functional, organism-based
[4] = test system: MCF7; experiment: Cytotoxicity against human MCF7 cells after 48 hrs by MTT assay; assay type: functional, cell-based; conditions: MCF7, 48 h
[5] = test system: Thoracic aorta; experiment: Vasorelaxant activity in Sprague-Dawley rat thoracic aortic ring assessed as inhibition of KCl-induced contraction at 50 uM; assay type: functional, tissue-based
Method in brief: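 Rat aortic rings contracted with KCl; relaxation measured with test agent at a single concentration of 50 μM. Methoxyverapamil and phentolamine mesylate were the positive controls.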

[6] = test system: SGC-7901; experiment: Cytotoxicity against human SGC7901 cells after 48 hrs by MTT assay; assay type: functional, cell-based; conditions: SGC-7901, 48 h
[7] = test system: Staphylococcus aureus; experiment: Antibacterial activity against Staphylococcus aureus ATCC 25923 after 24 hrs by double dilution method; assay type: functional, organism-based
[8] = test system: Escherichia coli; experiment: Antibacterial activity against Escherichia coli ATCC 25922 after 24 hrs by double dilution method; assay type: functional, organism-based
[9] = test system: Thoracic aorta; experiment: Vasorelaxant activity in Sprague-Dawley rat thoracic aortic ring assessed as inhibition of KCl-induced contraction; assay type: functional, tissue-based
Method in brief: (§1)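 Rat aortic rings precontracted with phenylephrine (PHE) or KCl; relaxation measured over a range of concentrations and EC50 derived. Positive controls were phentolamine mesylate and methoxyverapamil.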

[10] = test system: Thoracic aorta; experiment: Vasorelaxant activity in Sprague-Dawley rat thoracic aortic ring assessed as inhibition of phenylephrine-induced contraction; assay type: functional, tissue-based; method in brief: as §1
[11] = test system: Candida albicans; experiment: Antifungal activity against Candida albicans CMCC 98001 after 24 hrs by double dilution method; assay type: functional; conditions: CMCC 98001, 24 h
[12] = test system: PC-12; experiment: Neuroprotective activity against glutamate-induced cell damage in rat PC12 cells assessed as cell viability at 50 uM pretreated followed by glutamate challenge and measured after 24 hrs by MTT assay (reference value: 49.14 +/- 3.15%); assay type: functional; conditions: read-out: Activity
[13] = test system: PC-12; experiment: Neuroprotective activity against glutamate-induced cell damage in rat PC12 cells assessed as increase in cell viability at 10 uM pretreated followed by glutamate challenge and measured after 24 hrs by MTT assay; assay type: functional, cell-based

| SMILES | pIC50 [1] | pIC50 [2] | Activity [3] | pIC50 [4] | inhibition [5] | pIC50 [6] | Activity [7] | Activity [8] | pEC50 [9] | inhibition [9] | pEC50 [10] | inhibition [10] | MIC [11] | viability at 50 µM [12] | Activity [13] |
| --- | --- | --- | --- | --- | --- | --- | --- | --- | --- | --- | --- | --- | --- | --- | --- |
| C=C(C)[C@@H]1C[C@@H](O)C(=C)C2=CC[C@H](C)[C@@H]2C1 | < 4.30 | < 4.30 | inactive | < 4.30 | inactive | < 4.30 | inactive | inactive | – | – | – | – | – | – | – |
| C=C(C)[C@@H]1CC[C@H](C)[C@@]23O[C@]2(C1)[C@@H](C)C[C@H]3O | < 4.30 | < 4.30 | inactive | < 4.30 | – | < 4.30 | inactive | inactive | 4.62 | Dose-dependent effect | 5.80 | Dose-dependent effect | 300 µM (≈ 70.9 µg/mL) | – | – |
| C=C(C)[C@@H]1CC[C@H](C)[C@H](CCC(C)=O)C(=O)C1 | < 4.30 | < 4.30 | inactive | < 4.30 | – | < 4.30 | inactive | inactive | – | Active | – | – | – | 78.7% | – |
| COCCOC(=O)C1=C(C)NC(C)=C(C(=O)OC(C)C)C1c1cccc([N+](=O)[O-])c1 (centres undefined) | – | – | – | – | – | – | – | – | – | – | – | – | – | – | Active |
| C=C(C)[C@@H]1CC[C@](C)(O)[C@@H]2CC[C@H](C)[C@]2(O)C1 | < 4.30 | < 4.30 | inactive | < 4.30 | inactive | < 4.30 | inactive | inactive | – | – | – | – | – | 66.1% | – |
| C=C(C)[C@@H]1CC[C@@](C)(O)C2=C[C@@H](O)[C@H](C)[C@@H]2C1 | < 4.30 | < 4.30 | inactive | < 4.30 | inactive | < 4.30 | inactive | inactive | – | – | – | – | – | – | – |
| C=C(C)[C@@H]1CC[C@H](C)[C@@H](CCC(C)=O)C(=O)C1 | < 4.30 | < 4.30 | inactive | < 4.30 | inactive | < 4.30 | inactive | inactive | – | – | – | – | – | 75.7% | – |
| C=C(C)[C@@H]1CCC(C)=C2C(=O)C=C(C)[C@@H]2C1 | < 4.30 | < 4.30 | inactive | < 4.30 | inactive | < 4.30 | inactive | inactive | – | – | – | – | – | – | – |
| C=C(C)[C@@H]1CC[C@H](C)[C@]23CC[C@](C)(O)[C@@]2(C1)O3 | < 4.30 | < 4.30 | inactive | < 4.30 | inactive | < 4.30 | inactive | inactive | – | – | – | – | – | 65.5% | – |
| C=C(C)[C@@H]1CCC(=C)[C@]2(O)[C@@H](O)C[C@H](C)[C@@H]2C1 | < 4.30 | < 4.30 | inactive | < 4.30 | – | < 4.30 | inactive | inactive | – | Dose-dependent effect | 5.27 | Dose-dependent effect | 500 µM (≈ 118 µg/mL) | – | – |
